SUMO Mot1 rescue: blocks SUMOylation pathway, rescuing yeast Mot1-301 growth; 1% of 320,000 active; S. cerevisiae Mot1-301 growth rescue, ATP luminescence, 38.5C; percent above DMSO median, 100 means doubled; growth rescue, % at 18.8 µM;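 active = every valid replicate shows activation above 250% relative to neutral control wells; inactive = the rest, any valid replicate at or below 250%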;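 note: OY570 slx delta 5 strain wells were the positive control but not used for scaling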
A3A deaminase: blocks human APOBEC3A ssDNA deamination; P31941; recombinant A3A, FAM/TAMRA ssDNA deamination fluorescence; inhibition, % at 20 µM; 0.41% of 330,000 active; AID 493011;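 active = at least 40% inhibition at 20 µM here, with at most 30% in a related deaminase screen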;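 note: plate controls were A3A with DMSO for no effect and wells lacking A3A enzyme for full effect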
Target sequence (P31941 whole entry, looked up): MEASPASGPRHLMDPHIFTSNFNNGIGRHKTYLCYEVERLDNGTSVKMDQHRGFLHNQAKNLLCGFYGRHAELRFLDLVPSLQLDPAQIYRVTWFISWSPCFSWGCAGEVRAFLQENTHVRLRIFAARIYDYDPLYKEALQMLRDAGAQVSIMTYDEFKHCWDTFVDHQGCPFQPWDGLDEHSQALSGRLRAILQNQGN
ASAP1 inh: inhibitors of human ASAP1 ArfGAP activity. Q9ULH1. ASAP1-stimulated ARF1 GTP hydrolysis, GDP FP detection. AID 624377. inhibition, % at 16.5 µM. 0.19% of 360,000 active; in the data active = inhibition above about 25%;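 note: 0% = vehicle with enzyme and substrate and 100% = no enzyme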
A3G deaminase: APOBEC3G (human) deaminase inhibition. 0.28% of 330,000 active. inhibition, % at 20 µM. recombinant A3G, ssDNA deamination FAM/TAMRA fluorescence;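 active = inhibition of at least 40% at 20 µM, with no more than 30% in the related APOBEC3A deaminase screen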;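 note: plate controls were DMSO wells with A3G for no effect and wells lacking A3G enzyme for full effect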
Target sequence (Q9HC16 whole entry, looked up): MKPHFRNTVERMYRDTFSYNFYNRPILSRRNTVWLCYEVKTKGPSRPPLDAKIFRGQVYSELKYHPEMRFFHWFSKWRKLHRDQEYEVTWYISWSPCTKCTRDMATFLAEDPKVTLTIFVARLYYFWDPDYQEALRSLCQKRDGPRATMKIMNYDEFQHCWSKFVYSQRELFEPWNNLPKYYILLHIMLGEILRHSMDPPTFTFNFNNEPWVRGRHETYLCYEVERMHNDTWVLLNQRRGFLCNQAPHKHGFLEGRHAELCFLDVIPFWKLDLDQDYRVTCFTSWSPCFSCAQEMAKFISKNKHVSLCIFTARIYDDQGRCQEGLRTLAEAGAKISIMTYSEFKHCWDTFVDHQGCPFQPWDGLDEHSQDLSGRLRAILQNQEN
ARFGAP1 inh: rat ARFGAP1 inhibition. Arfgap1-stimulated ARF1 GTP hydrolysis, GDP FP detection. Q62848. inhibition, % at 16.5 µM. 0.26% of 360,000 active;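 active = inhibition above a per-plate limit, mean inhibition of low control wells plus 3 SD, cut at about 25% in these data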;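 note: 0% = DMSO wells with enzyme and 100% = wells lacking Arfgap1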
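Repeats: one replicate per compound; assay system: rat Arfgap1 catalytic domain, aa 1-136; times: enzyme reaction 120 min at 25 °C after 20 min preincubation; detection: FP of antibody-bound GDP Alexa 633 tracer, ex 620/em 688 nm; benchmarks: high control wells lacking Arfgap1, low control full reaction with DMSO; reagent: human ARF1(Δ1-17)-GTP substrate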
Statin myotox sup: suppressors of simvastatin-induced myotoxicity in C2C12 myotubes; ATP luminescence, 48 h; scaled: DMSO 0, geranylgeraniol control 100; rescue of ATP level, % at 7.49 µM; 0.78% of 330,000 active;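 active = mean ATP rescue above about 67%, or every replicate alone reaching that limit, limit read from the data, passing the limit was not always enough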;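 note: myotubes were challenged with 10 µM simvastatin during compound exposure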
An asterisk follows results filed as active; x = not tested or not shown. A selection: hits, their analogues and other compounds. The true share with any hit is near 2.1%.

SMILES | SUMO Mot1 rescue | A3A deaminase | ASAP1 inh | A3G deaminase | ARFGAP1 inh | Statin myotox sup
O=C(CN1CCOCC1)OCCCc1ccccc1 | 359 | -1 | 5 | -1 | -5 | x
CCCS(=O)(=O)C(=C1NCCO1)S(=O)(=O)CCC | 351* | -4 | 2 | -8 | 0 | -6
CCn1cc([N+](=O)[O-])c(C(=O)N2N=C(c3cccc4ccccc34)CC2c2ccccc2O)n1 (stereo not given) | -21 | 1 | 7 | 3 | -8 | 80*
COc1ccc(S(=O)(=O)Nc2ccc3c(c2)C(=O)N([C@@H](C)CO)C[C@@H](C)[C@@H](CN(C)Cc2ccc(C(F)(F)F)cc2)O3)cc1 | x | x | x | x | x | 37
CCCC(=O)Nc1ccc2c(c1)nc(CN1CCN(C(C)=O)CC1)n2C | -2 | -2 | -8 | 3 | 4 | 119*
CCOC(=O)C1=C(N)c2ccccc2CC1C(C)C (stereo not given) | -7 | -2 | -8 | -5 | 12 | 123*
CO[C@H]1CN(C)C(=O)c2ccc(NC(=O)C3CCCC3)cc2OC[C@@H](C)N(C)C[C@H]1C | x | x | x | x | x | -8
CC(=O)c1c(C)[nH]c(C(=O)CSc2nnc(C3CCCCC3)n2N)c1C | 2 | 0 | 1 | -4 | 2 | 122*
COCCNC(=O)C(c1cccs1)N(Cc1ccccc1)C(=O)Cn1nnc2ccccc21 (stereo not given) | 284* | -1 | 2 | 0 | -12 | x
C[C@@H]1CN([C@@H](C)CO)C(=O)CCCn2cc(nn2)CO[C@H]1CN(C)C | x | x | x | x | x | -11
C[C@H](NC(=O)C[C@@H]1CC[C@@H]2[C@H](COC[C@H](O)CN2C(=O)Nc2ccccc2)O1)c1ccccc1 | x | x | x | x | x | -2
CCn1c(-c2ccc(-c3ccccc3)cc2)c[nH]c1=S | 14 | 7 | 12 | -3 | 0 | 125*
C[C@@H]1CN([C@@H](C)CO)C(=O)c2cc(NC(=O)Nc3ccc(F)cc3)ccc2O[C@@H](C)CCCCO[C@H]1CN(C)Cc1ccncc1 | x | x | x | x | x | 107*
CC(Sc1nnc(N)s1)C(=O)Nc1nccs1 (stereo not given) | 274 | -2 | 11 | -3 | 6 | x
COc1ccc(C2CC(c3cccs3)=NN2C(=O)CCl)cc1OC (stereo not given) | 69 | 1 | -3 | -4 | -7 | -30
C[C@@H]1CN([C@H](C)CO)C(=O)c2cc(NC(=O)Nc3cccc4ccccc34)ccc2O[C@@H]1CN(C)Cc1ccc(C(=O)Nc2ccccc2N)cc1 | x | x | x | x | x | 149*
COc1ccccc1C(=O)OCC(=O)Nc1cc(S(=O)(=O)N2CCOCC2)ccc1N1CCCC1 | 407* | -5 | -3 | -6 | -1 | x
O=C(c1ccncc1)N1CCN(C2CCC(c3ccccc3)CC2)CC1 (stereo not given) | 305* | -3 | -6 | -6 | -3 | x
CC1CC/C(=C\c2ccc3c(c2)OCO3)C(=O)/C1=C/c1ccc2c(c1)OCO2 (stereo not given) | 10 | 2 | 8 | 1 | -10 | 207*
CN1CCN(C(=O)C[C@@H]2CC[C@H]3[C@@H](COC[C@@H](O)CN3S(=O)(=O)c3cccc(F)c3)O2)CC1 | x | x | x | x | x | -8
COc1ccc(OC)c(NC(=O)COC(=O)C2CCN(C(=O)c3ccc(Cl)cc3)CC2)c1 | -4 | -1 | -1 | 0 | 2 | x
Cc1ccccc1NC(=O)Cc1nc(COC(=O)c2cc(Br)ccc2O)cs1 | 3 | -4 | 3 | -9 | 7 | 5
CCCc1cc(=O)[nH]c(SCC(=O)N2CCN(S(=O)(=O)c3ccccc3)CC2)n1 | -2 | 0 | -3 | -3 | 8 | x
Cc1cccc(Nc2cc(=O)[nH]c(=O)[nH]2)c1C | -11 | 0 | -1 | 4 | 10 | x
CN1CCN(C(=O)C[C@H]2C[C@H]3c4cc(NC(=O)Nc5ccccc5)ccc4O[C@H]3[C@@H](CO)O2)CC1 | x | x | x | x | x | 4
SMILES | SUMO Mot1 rescue | A3A deaminase | ASAP1 inh | A3G deaminase | ARFGAP1 inh | Statin myotox sup
C[C@H]1CN([C@@H](C)CO)C(=O)c2cc(C#CC3(O)CCCC3)cnc2O[C@H]1CN(C)C(=O)C1CCOCC1 | x | x | x | x | x | -4
CN1CCN(C(=O)C[C@@H]2CC[C@@H]3[C@H](COC[C@H](O)CN3C(=O)C3CC3)O2)CC1 | x | x | x | x | x | 0
Cc1ccc(S(=O)(=O)N(C)C[C@@H]2Oc3ccc(NC(=O)Nc4cccc5ccccc45)cc3C(=O)N([C@H](C)CO)C[C@@H]2C)cc1 | x | x | x | x | x | 22
O=C(NCC12CC3CC(CC(C3)C1)C2)c1nn2c(c1Cl)NC(c1ccco1)CC2C(F)(F)F (stereo not given) | 2 | 3 | -14 | 1 | -5 | 137*
C[C@@H]1CCCCO[C@H](CN(C)C(=O)Nc2cccc3ccccc23)[C@H](C)CN([C@@H](C)CO)C(=O)c2cc(NC(=O)Nc3ccc4c(c3)OCO4)ccc2O1 | x | x | x | x | x | 122*
Cc1ccc(S(=O)(=O)Nc2ccc3c(c2)CC(=O)N([C@@H](C)CO)C[C@H](C)[C@@H](CN(C)Cc2ccc(Cl)c(Cl)c2)O3)cc1 | x | x | x | x | x | 72*
CCN(CC)C(=O)c1[nH]cnc1C(=O)NCC(=O)OC(C)(C)C | 9 | -2 | 1 | -4 | 0 | 93*
Cn1nc(C(C)(C)C)c([N+](=O)[O-])c1C(=O)N1CCCCCC1 | 444* | -3 | -14 | -8 | -11 | 48
COc1ccccc1/C=C/C=N/NC(=O)c1cc(-c2ccc(C)o2)[nH]n1 | 308* | 16 | 17 | -12 | 8 | 1
CC(C)C(=O)Nc1ccc2c(c1)nc(CCN1CCCCC1)n2C | 14 | -4 | -3 | -5 | 6 | -4
N#C[C@@H]1[C@H](c2ccc(C3=CCCC3)cc2)[C@@H](CO)N1C(=O)c1cccc(F)c1 | x | x | x | x | x | -4
COc1cccc(-c2csc(N3CCN(C(=O)Nc4ccccc4OC)CC3)n2)c1 | 23 | -3 | 10 | -4 | 2 | 77*
Cc1cc(C)nc(SCC(=O)N/N=C/c2cccn2-c2ccc(O)cc2)n1 | 4 | 22 | -5 | 3 | 5 | 2
Cn1nnnc1SCCOc1ccc(C#N)cc1 | -30 | -1 | 16 | -1 | -7 | 116*
COc1ccc(S(=O)(=O)N2CCN(C(=O)CN3C(=O)NC4(CCCC4)C3=O)CC2)cc1 | -6 | 12 | -1 | 0 | -5 | 2
CCn1c(CSc2nc(C)cc(C)n2)nnc1SCC(=O)Nc1nc(-c2ccccc2)cs1 | -9 | 0 | -1 | -1 | 2 | 117*
CCCCCCCn1c(=N)n(CC(=O)c2ccco2)c2ccccc21 | 514* | -1 | -3 | -1 | 13 | x
O=C(CN1CCC(c2nc3ccccc3s2)CC1)NCc1ccccc1 | -15 | -2 | -8 | -2 | 4 | 113*
